Values after ≈ are worked out from the molar mass of the structure shown. Active and inactive are the calls of the source. The rule behind the calls is not given here.
How the values were obtained:
[1] = tested on: Staphylococcus aureus; assay: Antibacterial activity against methicillin-resistant Staphylococcus aureus isolate CBD 635 at 50 ug per disc by Kirby-Bauer disc diffusion assay; format: functional; conditions: read-out: DIZ
Procedure, shortened: (§1)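 Kirby-Bauer disk diffusion with 50 µg compound per 6 mm paper disk. Organisms were grown and plated by an earlier method. The zone-of-inhibition diameter was recorded to the nearest mm and averaged over three independent experiments. No zone was reported as 6 mm, the disk diameter.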

[2] = tested on: Staphylococcus aureus; assay: Antibacterial activity against methicillin-resistant Staphylococcus aureus isolate CBD 635; format: functional
Procedure, shortened: (§2)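 MIC against S. aureus strains was run by an earlier published procedure, tested in triplicate. Values were averaged and expressed as µg/ml of compound.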

[3] = tested on: Staphylococcus aureus; assay: Antibacterial activity against methicillin-susceptible Staphylococcus aureus SH1000; format: functional
Procedure, shortened: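 MIC in µg/ml, tested in triplicate and averaged, with ciprofloxacin as positive control.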

[4] = tested on: Staphylococcus aureus; assay: Antibacterial activity against methicillin-resistant Staphylococcus aureus ATCC 43300; format: functional; procedure, shortened: as §2
[5] = tested on: Bacillus anthracis; assay: Antibacterial activity against Bacillus anthracis sterne at 50 ug per disc by Kirby-Bauer disc diffusion assay; format: functional; conditions: read-out: DIZ; procedure, shortened: as §1
[6] = tested on: Enterococcus faecalis; assay: Antibacterial activity against Enterococcus faecalis DS16 at 50 ug per disc by Kirby-Bauer disc diffusion assay; format: functional; conditions: read-out: DIZ
Procedure, shortened: (§3)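 Disks carried 50 µg of compound. Zone diameter was measured to the nearest mm and averaged over three independent experiments. A value of 6 mm, the disk diameter, was recorded where no inhibition was seen.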

[7] = Antibacterial activity against Bartonella henselae ATCC 49882 at 20 ug per disc after 7 days by Kirby-Bauer disc diffusion assay; format: functional, Bartonella henselae str. Houston-1; conditions: ATCC 49882, 168 h, read-out: DIZ
Procedure, shortened: (§4)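 Each paper disk was loaded with 20 µl of a 1 mg/ml solution, dried for 20 min and stored desiccated at 4 °C. Growth from 4-day plates was suspended in heart infusion broth to McFarland 2.0 and swabbed onto chocolate agar (heart infusion agar base with 5% bovine hemoglobin). Plates were incubated 1 week at 37 °C in 5% CO2. Zone diameter was read to the nearest mm, in triplicate and averaged.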

[8] = tested on: Bartonella quintana; assay: Antibacterial activity against Bartonella quintana ATCC VR358 at 20 ug per disc after 7 days by Kirby-Bauer disc diffusion assay; format: functional; conditions: ATCC VR358, 168 h, read-out: DIZ; procedure, shortened: as §4
[9] = tested on: Bartonella elizabethae; assay: Antibacterial activity against Bartonella elizabethae F9251 at 20 ug per disc after 7 days by Kirby-Bauer disc diffusion assay; format: functional; conditions: F9251, 168 h, read-out: DIZ; procedure, shortened: as §4
[10] = tested on: Bartonella vinsonii; assay: Antibacterial activity against Bartonella vinsonii ATCC VR152 at 20 ug per disc after 7 days by Kirby-Bauer disc diffusion assay; format: functional; conditions: ATCC VR152, 168 h, read-out: DIZ; procedure, shortened: as §4
[11] = tested on: Escherichia coli; assay: Antibacterial activity against Escherichia coli DH5alpha at 50 ug per disc by Kirby-Bauer disc diffusion assay; format: functional; conditions: DH5[alpha], read-out: DIZ; procedure, shortened: as §3
[12] = tested on: Escherichia coli; assay: Inhibition of Escherichia coli DNA gyrase-mediated formation of supercoiled form of pUC19 at 1 to 100 ug/mL by gel electrophoresis
Procedure, shortened: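 Relaxed circular pUC19 was incubated with purified E. coli DNA gyrase and compound for 1 h at 37 °C. Relaxed and supercoiled DNA were resolved and quantified by gel electrophoresis.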

[13] = Antibacterial activity against Bartonella henselae ATCC 49882 after 7 days by agar dilution method; format: functional, Bartonella henselae str. Houston-1; conditions: ATCC 49882, 168 h
Procedure, shortened: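 Agar dilution on chocolate agar containing compound at 10.0, 1.0 and 0.1 µg/ml, with 2-fold steps at and below 1.0 µg/ml for compounds active there. Controls were DMSO-only and drug-free plates. 25 µl of a McFarland 2.0 suspension in heart infusion broth was spotted and incubated 7 days at 37 °C in 5% CO2. Growth was scored +/− on duplicate plates; triplicate results were averaged.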

[14] = Antibacterial activity against Bartonella henselae Houston-1 infected in human HMEC1 cells assessed as intracellular bacterial load at 1 ug/mL incubated for 96 hrs followed by compound washout measured after 7 days relative to control; format: functional, Bartonella henselae str. Houston-1
Procedure, shortened: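 HMEC-1 cells grown in MCDB131 with 10% FBS, EGF and hydrocortisone were infected with B. henselae Houston-1 at MOI 100 for 4 h. Extracellular bacteria were killed with gentamicin (200 µg/ml, 1 h), then compound was added at 0.1 or 1.0 µg/ml for 96 h. After washing, cells were lysed with 0.1% saponin and lysates plated on chocolate agar for 7 days. CFU are given as a percentage of the media-only control.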

Compound | zone of inhibition at 50 µg/disc [1] | MIC [2] | MIC [3] | MIC [4] | zone of inhibition at 50 µg/disc [5] | zone of inhibition at 50 µg/disc [6] | zone of inhibition at 20 µg/disc [7] | zone of inhibition at 20 µg/disc [8] | zone of inhibition at 20 µg/disc [9] | zone of inhibition at 20 µg/disc [10] | zone of inhibition at 50 µg/disc [11] | gyrase inhibition (active/inactive) [12] | MIC [13] | Activity [14]
CC(C)(C)C(=O)N1CCN(c2cc3c(cc2F)c(=O)c(C(=O)O)cn3C2CC2)CC1 | 22 mm | > 100 µg/mL | 7.5 µg/mL (≈ 18.1 µM) | > 100 µg/mL | 80 mm | 44 mm | 40 mm | 33 mm | 36 mm | 36 mm | 51 mm | Active | – | –
CCCC(CCC)C(=O)N1CCN(c2cc3c(cc2F)c(=O)c(C(=O)O)cn3C2CC2)CC1 | 6 mm | > 100 µg/mL | 10 µg/mL (≈ 21.9 µM) | > 100 µg/mL | 72 mm | 26 mm | 14 mm | 6 mm | 6 mm | 6 mm | 6 mm | – | 5 µg/mL (≈ 10.9 µM) | –
CCCC(=O)N1CCN(c2cc3c(cc2F)c(=O)c(C(=O)O)cn3C2CC2)CC1 | 6 mm | > 100 µg/mL | > 100 µg/mL | > 100 µg/mL | 86 mm | 40 mm | 34 mm | 29 mm | 42 mm | 44 mm | 48 mm | – | 0.5 µg/mL (≈ 1.25 µM) | <=10%
O=C(O)c1cn(C2CC2)c2cc(N3CCN(C(=O)c4ccccc4)CC3)c(F)cc2c1=O | 6 mm | > 100 µg/mL | 25 µg/mL (≈ 57.4 µM) | > 100 µg/mL | 49 mm | 6 mm | 21 mm | 7 mm | 13 mm | 12 mm | 6 mm | – | 0.2 µg/mL (≈ 0.459 µM) | –
CCCCCCCCC(=O)N1CCN(c2cc3c(cc2F)c(=O)c(C(=O)O)cn3C2CC2)CC1 | 22 mm | > 100 µg/mL | 10 µg/mL (≈ 21.2 µM) | 10 µg/mL (≈ 21.2 µM) | 55 mm | 23 mm | 6 mm | 11 mm | 12 mm | 14 mm | 30 mm | – | 10 µg/mL (≈ 21.2 µM) | –
CCCCC(CC)C(=O)N1CCN(c2cc3c(cc2F)c(=O)c(C(=O)O)cn3C2CC2)CC1 (stereo unspecified) | 26 mm | > 100 µg/mL | 10 µg/mL (≈ 21.9 µM) | > 100 µg/mL | 65 mm | 28 mm | 12 mm | 6 mm | 12 mm | 15 mm | 6 mm | – | – | –
CCCCC(=O)N1CCN(c2cc3c(cc2F)c(=O)c(C(=O)O)cn3C2CC2)CC1 | 30 mm | > 100 µg/mL | 7.5 µg/mL (≈ 18.1 µM) | 1 µg/mL (≈ 2.41 µM) | 80 mm | 39 mm | 38 mm | 35 mm | 35 mm | 57 mm | 47 mm | – | 5 µg/mL (≈ 12 µM) | –
CCCCCC(=O)N1CCN(c2cc3c(cc2F)c(=O)c(C(=O)O)cn3C2CC2)CC1 | 36 mm | > 100 µg/mL | 20 µg/mL (≈ 46.6 µM) | 25 µg/mL (≈ 58.2 µM) | 77 mm | 38 mm | 31 mm | 30 mm | 30 mm | 21 mm | 30 mm | Active | 5 µg/mL (≈ 11.6 µM) | –
CCCCCCCC(=O)N1CCN(c2cc3c(cc2F)c(=O)c(C(=O)O)cn3C2CC2)CC1 | 6 mm | > 100 µg/mL | 25 µg/mL (≈ 54.6 µM) | 25 µg/mL (≈ 54.6 µM) | 65 mm | 29 mm | 16 mm | 14 mm | 14 mm | 15 mm | 6 mm | – | 10 µg/mL (≈ 21.9 µM) | –
CC(CC(=O)N1CCN(c2cc3c(cc2F)c(=O)c(C(=O)O)cn3C2CC2)CC1)CC(C)(C)C (stereo unspecified) | 35 mm | > 100 µg/mL | 25 µg/mL (≈ 53 µM) | > 100 µg/mL | 80 mm | 25 mm | 15 mm | 7 mm | 8 mm | 10 mm | 6 mm | Active | 1 µg/mL (≈ 2.12 µM) | –
CCCCCCC(=O)N1CCN(c2cc3c(cc2F)c(=O)c(C(=O)O)cn3C2CC2)CC1 | 30 mm | > 100 µg/mL | 25 µg/mL (≈ 56.4 µM) | > 100 µg/mL | 71 mm | 36 mm | 28 mm | 20 mm | 20 mm | 22 mm | 45 mm | – | 10 µg/mL (≈ 22.5 µM) | –
CCC(CC)C(=O)N1CCN(c2cc3c(cc2F)c(=O)c(C(=O)O)cn3C2CC2)CC1 | 30 mm | > 100 µg/mL | > 100 µg/mL | 1 µg/mL (≈ 2.33 µM) | 81 mm | 22 mm | 33 mm | 17 mm | 26 mm | 25 mm | 39 mm | – | 5 µg/mL (≈ 11.6 µM) | –

From ChEMBL document CHEMBL2150951, “Studies on the antimicrobial properties of N-acylated ciprofloxacins” (2012)
